Laboratory results reported in ChEMBL document CHEMBL1142567, “Inhibition of leukotriene biosynthesis by stilbenoids from Stemona species” (J Nat Prod, 2005).
Calls of active or inactive are those of the source. The calls are words filed in the database; no cut-off is given here.

What was measured:
Type in all cases: functional
[1] = Ex vivo inhibition of leukotriene formation in calcium ionophore activated human neutrophilic granulocyte by ELISA
In short: (§1)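 Human neutrophil granulocytes carrying 5-LOX activity, isolated by sedimentation rate and lysis tolerance. Cells activated with calcium ionophore, then incubated with test sample and arachidonic acid. Reaction stopped with formic acid and centrifuged. Supernatant diluted 50-fold; LTB4 measured by competitive EIA (18 h, 4 °C; Ellman's development; 412 nm). Samples tested at 50, 25, 10, 5 and 1 µM in duplicate. Inhibition given as percent of control; IC50 by probit-log analysis. Trypan blue viability check.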

[2] = (§2) Ex vivo inhibition of leukotriene formation in calcium ionophore activated human neutrophilic granulocyte at 50 uM by ELISA; in short: as §1
Homo sapiens = organism: Homo sapiens; experiment: as §2; in short: as §1
[3] = Ex vivo inhibition of leukotriene formation in calcium ionophore activated human neutrophilic granulocyte at 25 uM by ELISA; in short: as §1

IC50 [1] [µM] | Structure (SMILES) | inhibition at 50 µM [2] [%] | Activity (Homo sapiens) | inhibition at 25 µM [3] [%]
> 50 | Oc1cc(O)cc(CCc2ccccc2)c1 [DIHYDROPINOSYLVIN] | 10 |  | 
22.7 | Oc1cc(O)cc(/C=C/c2ccccc2)c1 [PINOSYLVIN] |  |  | 
> 50 | Oc1ccc(/C=C/c2cc(O)cc(O)c2)cc1 [RESVERATROL] | < 10 |  | 
8.5 | COc1c(O)ccc2c1CCc1cc(O)c(C)c(OC)c1-2 [STEMANTHRENE A] |  |  | 
 | COc1cc2c(c(O)c1C)-c1ccc(O)c(OC)c1CC2 [STEMANTHRENE B] |  |  | 100
 | COc1c(O)ccc2c1CCc1c(C)c(O)c(C)c(OC)c1-2 [STEMANTHRENE C] |  |  | 100
4.8 | COc1cc(O)c(C)c2c1-c1ccc(O)c(OC)c1CC2 [STEMANTHRENE D] |  |  | 
23.3 | COc1cc(O)cc(-c2cc3c(O)cccc3o2)c1 [STEMOFURAN B] |  |  | 
> 50 | Cc1c(O)cc(-c2cc3ccccc3o2)cc1O [STEMOFURAN C] | 10 |  | 
30.3 | COc1cc(O)c(C)c(-c2cc3c(O)cccc3o2)c1 [STEMOFURAN D] |  |  | 
3.7 | COc1cc(-c2cc3c(O)c(C)ccc3o2)c(C)c(O)c1C [STEMOFURAN G] |  |  | 
26.3 | COc1cc(-c2cc3c(O)cccc3o2)c(C)c(OC)c1C [STEMOFURAN J] |  |  | 
> 50 | COc1ccccc1CCc1cc(O)cc(O)c1 [STILBOSTEMIN A] | < 10 |  | 
> 50 | Cc1c(O)cc(CCc2ccccc2)cc1O [STILBOSTEMIN B] | 10 |  | 
> 50 | COc1ccccc1CCc1cc(O)c(C)c(O)c1 [STILBOSTEMIN D] | < 10 |  | 
> 50 | COc1cc(O)c(C)c(CCc2cccc(O)c2OC)c1 [STILBOSTEMIN F] | < 10 |  | 
25.8 | COc1cc(CCc2cccc(O)c2OC)cc(O)c1C [STILBOSTEMIN G] |  |  | 
10.4 | CC(c1cc2ccccc2s1)N(O)C(N)=O (centres undefined) [ZILEUTON] |  |  | 

Structure (SMILES) | IC50 [1] [µM] | inhibition at 50 µM [2] [%] | Activity (Homo sapiens) | inhibition at 25 µM [3] [%]
CC[C@@H]1[C@H]2CCCCN3[C@H]2[C@@H](C[C@H]3[C@@H]2C[C@H](C)C(=O)O2)[C@H]2[C@@H]1OC(=O)[C@H]2C [NEOTUBEROSTEMONINE] | > 50 |  | inactive | 
CC[C@@H]1[C@H]2CCCCN3[C@H]2[C@H](C[C@H]3[C@@H]2C[C@H](C)C(=O)O2)[C@@H]2[C@H]1OC(=O)[C@H]2C [TUBEROSTEMONINE] | > 50 |  | inactive | 
